Measured values reported in ChEMBL document CHEMBL1131019, “Minimal-size, constrained corticotropin-releasing factor agonists with i-(i+3) Glu-Lys and Lys-Glu bridges” (1998).

Columns and labels:
Assay type in all cases: functional, Pituitary gland cell
Rattus norvegicus [1] = organism: Rattus norvegicus; assay: Agonist activity by measuring release of ACTH by rat pituitary cells in culture relative to ovine Corticotropin-Releasing factor (CRF)
In short: (§1)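 Male Sprague–Dawley rat anterior pituitary cells, collagenase-dissociated, plated at 0.16 × 10⁶ cells/well in 2% FBS medium. After 3 days, washed into 0.1% BSA medium, preincubated 1 h, washed again, then exposed to peptide for 3 h. Medium ACTH measured by radioimmunoassay.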

Rattus norvegicus [2] = organism: Rattus norvegicus; assay: Percent in vito intrinsic activity (IA) was evaluated in pituitary cell culture assay
In short: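 ACTH release assay in cultured rat anterior pituitary cells from male Sprague–Dawley rats: 3-day culture, 1 h preincubation in 0.1% BSA medium, 3 h peptide exposure, ACTH in medium by radioimmunoassay. Intrinsic activity = ACTH released at maximal analogue dose divided by ACTH released at maximal CRF dose, ×100.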

Rattus norvegicus [3] = organism: Rattus norvegicus; assay: In vitro for agonist activity by measuring release of ACTH by rat pituitary cells in culture relative to human Corticotropin-Releasing factor (CRF); in short: as §1

CCCC[C@H](NC(=O)[C@H](CCC(=O)O)NC(=O)[C@H](CC(C)C)NC(=O)[C@@H](NC(=O)[C@H](CCC(=O)O)NC(=O)[C@H](CCCN=C(N)N)NC(=O)[C@H](CC(C)C)NC(=O)[C@@H]1CCC(=O)NCCCC[C@H](NC(=O)[C@H](CC(C)C)NC(=O)[C@H](CC(=O)O)NC(=O)[C@H](CC(C)C)NC(=O)[C@H](CO)NC(=O)[C@@H](NC(=O)[C@@H]2CCCN2C(=O)[C@@H]2CCCN2C(C)=O)[C@@H](C)CC)C(=O)N[C@H](Cc2ccccc2)C(=O)N[C@@H](Cc2c[nH]cn2)C(=O)N1)C(C)C)C(=O)N[C@@H](C)C(=O)N[C@@H](CCCN=C(N)N)C(=O)N[C@@H](C)C(=O)N[C@@H](CCC(=O)O)C(=O)N[C@@H](CCC(N)=O)C(=O)N[C@@H](CC(C)C)C(=O)N[C@@H](C)C(=O)N[C@@H](CCC(N)=O)C(=O)N[C@@H](CCC(N)=O)C(=O)N[C@@H](C)C(=O)N[C@@H](Cc1c[nH]cn1)C(=O)N[C@@H](CO)C(=O)N[C@@H](CC(N)=O)C(=O)N[C@@H](CCCN=C(N)N)C(=O)N[C@@H](CCCCN)C(=O)N[C@@H](CC(C)C)C(=O)N[C@@H](CCCC)C(=O)N[C@@H](CCC(=O)O)C(=O)N[C@H](C(=O)N[C@H](C(N)=O)[C@@H](C)CC)[C@@H](C)CC
Potency (Rattus norvegicus [1]): 0.0004

CCCC[C@H](NC(=O)[C@H](CCC(=O)O)NC(=O)[C@H](CC(C)C)NC(=O)[C@@H](NC(=O)[C@H](CCC(=O)O)NC(=O)[C@H](CCCN=C(N)N)NC(=O)[C@H](CC(C)C)NC(=O)[C@@H]1CCCCNC(=O)CC[C@H](NC(=O)[C@H](CC(C)C)NC(=O)[C@H](CC(=O)O)NC(=O)[C@H](CC(C)C)NC(=O)[C@H](CO)NC(=O)[C@@H](NC(=O)[C@@H]2CCCN2C(=O)[C@@H]2CCCN2C(C)=O)[C@@H](C)CC)C(=O)N[C@H](Cc2ccccc2)C(=O)N[C@@H](Cc2c[nH]cn2)C(=O)N1)C(C)C)C(=O)N[C@@H](C)C(=O)N[C@@H](CCCN=C(N)N)C(=O)N[C@@H](C)C(=O)N[C@@H](CCC(=O)O)C(=O)N[C@@H](CCC(N)=O)C(=O)N[C@@H](CC(C)C)C(=O)N[C@@H](C)C(=O)N[C@@H](CCC(N)=O)C(=O)N[C@@H](CCC(N)=O)C(=O)N[C@@H](C)C(=O)N[C@@H](Cc1c[nH]cn1)C(=O)N[C@@H](CO)C(=O)N[C@@H](CC(N)=O)C(=O)N[C@@H](CCCN=C(N)N)C(=O)N[C@@H](CCCCN)C(=O)N[C@@H](CC(C)C)C(=O)N[C@@H](CCCC)C(=O)N[C@@H](CCC(=O)O)C(=O)N[C@H](C(=O)N[C@H](C(N)=O)[C@@H](C)CC)[C@@H](C)CC
Potency (Rattus norvegicus [1]): 1.4

CCCC[C@H](NC(=O)[C@H](CCC(=O)O)NC(=O)[C@H](CC(C)C)NC(=O)[C@H](CCCC)NC(=O)[C@H](CCC(=O)O)NC(=O)[C@H](CCCN=C(N)N)NC(=O)[C@H](CC(C)C)NC(=O)[C@H](CC(C)C)NC(=O)[C@H](Cc1c[nH]cn1)NC(=O)[C@@H](Cc1ccccc1)NC(=O)[C@@H](NC(=O)[C@H](CC(C)C)NC(=O)[C@H](CC(=O)O)NC(=O)[C@H](CC(C)C)NC(C)=O)[C@@H](C)O)C(=O)N[C@@H](C)C(=O)N[C@@H](CCCCN)C(=O)N[C@@H](C)C(=O)N[C@@H](CCC(=O)O)C(=O)N[C@@H](CCC(N)=O)C(=O)N[C@@H](CCC(=O)O)C(=O)N[C@@H](C)C(=O)N[C@@H](CCC(=O)O)C(=O)N1C(=O)[C@H](C)NC(=O)[C@H](C)NC(=O)[C@@H](N)CCC(=O)NCCCC[C@H]1C(=O)N[C@@H](CC(N)=O)C(=O)N[C@@H](CCCN=C(N)N)C(=O)N[C@@H](CC(C)C)C(=O)N[C@@H](CC(C)C)C(=O)N[C@@H](CC(C)C)C(=O)N[C@@H](CCC(=O)O)C(=O)N[C@@H](CCC(=O)O)C(=O)N[C@@H](C)C(N)=O
IA (Rattus norvegicus [2]): 93%
Potency (Rattus norvegicus [3]): 0.073

CCCC[C@H](NC(=O)[C@H](CCCN=C(N)N)NC(=O)[C@H](CC(C)C)NC(=O)[C@H](CC(C)C)NC(=O)[C@H](CCC(=O)O)NC(=O)[C@H](CC(C)C)NC(=O)[C@H](CC(C)C)NC(=O)[C@H](CC(C)C)NC(=O)[C@H](CC(=O)O)NC(=O)[C@@H](NC(=O)[C@H](CO)NC(=O)[C@@H](NC(=O)[C@@H]1CCCN1C(=O)[C@@H]1CCCN1C(=O)CNC(=O)[C@H](CCC(=O)O)NC(=O)[C@@H]1CCCN1)[C@@H](C)CC)[C@@H](C)CC)C(=O)N[C@@H](CCCC)C(=O)N[C@H](C(=O)N[C@@H](CCC(=O)O)C(=O)N[C@H](C(=O)N[C@@H](CCC(=O)O)C(=O)N[C@@H](CCCCN)C(=O)N[C@@H](CCC(N)=O)C(=O)N[C@@H](CCC(=O)O)C(=O)N[C@@H](CCCCN)C(=O)N[C@@H](CCC(=O)O)C(=O)N[C@@H](CCCCN)C(=O)N1C(=O)[C@@H](C)NC(=O)[C@H](CCC(N)=O)NC(=O)[C@@H](N)CCC(=O)NCCCC[C@H]1C(=O)N[C@H](CC(N)=O)C(=O)N[C@H](CC(N)=O)C(=O)N[C@H](CCCN=C(N)N)C(=O)N[C@H](CC(C)C)C(=O)N[C@H](CC(C)C)C(=O)N[C@H](CC(C)C)C(=O)N[C@H](CC(=O)O)C(=O)N[C@@H](C(=O)N[C@@H](C(N)=O)[C@H](C)CC)[C@H](C)O)[C@@H](C)CC)[C@@H](C)CC
Potency (Rattus norvegicus [1]): 5.73

CCCC[C@H](NC(=O)[C@H](CCC(=O)O)NC(=O)[C@@H](NC(=O)[C@H](CCCC)NC(=O)[C@H](CC(N)=O)NC(=O)[C@H](CCCN=C(N)N)NC(=O)[C@H](CC(C)C)NC(=O)[C@H](CC(C)C)NC(=O)[C@H](Cc1c[nH]cn1)NC(=O)[C@@H](Cc1ccccc1)NC(=O)[C@@H](NC(=O)[C@H](CC(C)C)NC(=O)[C@H](CC(=O)O)NC(=O)[C@@H](NC(=O)[C@H](CO)NC(=O)[C@@H](NC(=O)[C@@H]1CCCN1C(=O)[C@@H]1CCCN1C(=O)[C@H](CC(=O)O)NC(=O)[C@H](CC(=O)O)NC(=O)[C@@H](N)CC(N)=O)[C@@H](C)CC)[C@@H](C)CC)[C@@H](C)O)[C@@H](C)CC)C(=O)N[C@@H](C)C(=O)N[C@@H](CCCN=C(N)N)C(=O)N[C@H](C(=O)N[C@@H](CCC(=O)O)C(=O)N[C@@H](CC(N)=O)C(=O)N[C@@H](CCC(=O)OC)C(=O)N[C@@H](CCCN=C(N)N)C(=O)N[C@@H](CCC(=O)O)C(=O)N[C@@H](CCC(=O)O)C(=O)N[C@@H](C)C(=O)NCC(=O)N[C@@H](CCCCN)C(=O)N[C@@H](CC(N)=O)C(=O)N[C@@H](CCCN=C(N)N)C(=O)N[C@@H](CCCCN)C(=O)N[C@@H](Cc1ccc(O)cc1)C(=O)N[C@@H](CC(C)C)C(=O)N[C@@H](CC(=O)O)C(=O)N[C@@H](CCC(=O)O)C(=O)N[C@H](C(N)=O)C(C)C)[C@@H](C)CC
Potency (Rattus norvegicus [3]): 1.1
